pIC50, pKd: −log10 of the molar value. Activity calls are given as the source filed them. The rule behind the calls is not given here.
Columns and labels:
PRMT5/MEP50 complex [1] = molecular target: T1, PRMT5/MEP50 complex (Homo sapiens, UniProt O14744); assay: (§1) Inhibition of full-length human N-terminal FLAG-tagged PRMT5/full length N-terminal His6-tagged MEP50 (unknown origin) expressed in baculovirus infected Sf9 insect cells assessed as reduction of S-adenosyl-L-homocysteine formation using human recombinant histone H2A (1 to 130 residues) and S-adenosyl-L-methionine as substrate after 60 mins by rapidfire mass spectrometry analysis
How it was run: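 PRMT5–MEP50 complex at 5.0 nM in assay; recombinant human histone H2A as substrate. Read-out is the decrease in SAM→SAH conversion, measured by RapidFire high-throughput mass spectrometry. IC50 reported as mean of n ≥ 2.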

[2] = molecular target: Protein arginine N-methyltransferase 5 (Homo sapiens, UniProt O14744); assay: Inhibition of PRMT5 in human A549 cells assessed as reduction in arginine dimethylation of SmD1/3 after 48 hrs by Hoechst Stain/ CellMask Deep Red Stain based immunohistochemistry method; format: cell-based
How it was run: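 A549 cells treated with compound for 48 h (2 days). Symmetric arginine dimethylation of SmD1/3 measured by immunofluorescence microscopy as the nuclear/cytoplasmic intensity ratio, normalized to DMSO control. Concentration–response curves; mean ± SE of at least three replicates (n ≥ 3).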

[3] = molecular target: N-lysine methyltransferase KMT5A (Homo sapiens) (UniProt Q9NQR1); assay: Inhibition of recombinant human GST-tagged SETD8 (195 to 352 residues) expressed in Escherichia coli using nucleosome as substrate at 10 uM by radiometric HotSpot assay relative to control
How it was run: (§2)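 Selectivity panel of 21 purified recombinant human arginine and lysine methyltransferases. Compound tested at a single 10 μM concentration; percent inhibition of each enzyme reported.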

[4] = molecular target: Histone-lysine N-methyltransferase SETD1B (Homo sapiens) (UniProt Q9UPS6); assay: Inhibition of recombinant human N- terminal GST-tagged SET1B (1629 to 1923 residues) expressed in Escherichia coli using core histone as substrate at 10 uM by radiometric HotSpot assay relative to control; how it was run: as §2
[5] = molecular target: Histone-arginine methyltransferase CARM1 (Homo sapiens) (UniProt Q86X55); assay: Inhibition of recombinant human FLAG-tagged PRMT4 (2 to end residues) expressed in FreeStyle HEK293-F cells using histone H3 as substrate at 10 uM by radiometric HotSpot assay relative to control; how it was run: as §2
[6] = molecular target: Protein arginine N-methyltransferase 3 (Homo sapiens) (UniProt O60678); assay: Inhibition of recombinant human His-tagged PRMT3 (2 to end residues) expressed in Escherichia coli using histone H4 as substrate at 10 uM by radiometric HotSpot assay relative to control; how it was run: as §2
[7] = molecular target: Histone-lysine N-methyltransferase SETD2 (Homo sapiens) (UniProt Q9BYW2); assay: Inhibition of recombinant human N-terminal GST-tagged SETD2 (1433 to 1711 residues) expressed in Escherichia coli using nucleosome as substrate at 10 uM by radiometric HotSpot assay relative to control; how it was run: as §2
[8] = molecular target: Histone-lysine N-methyltransferase PRDM9 (Homo sapiens) (UniProt Q9NQV7); assay: Inhibition of recombinant human N-terminal GST-tagged PRDM9 (2 to 414 residues) expressed in baculovirus infected Sf9 cells using histone H3 as substrate at 10 uM by radiometric HotSpot assay relative to control; how it was run: as §2
[9] = molecular target: T2, PRMT5/MEP50 complex (Homo sapiens) (UniProt O14744+Q9BQA1); assay: as §1, with “Non-competitive inhibition” for “Inhibition”, “and varying concentrations of” for “and”, “80” for “60”
[10] = molecular target: Histone-lysine N-methyltransferase, H3 lysine-36 specific (Homo sapiens) (UniProt Q96L73); assay: Inhibition of N-terminal His-tagged recombinant human NSD1 (1538 to 2696 residues) expressed in baculovirus infected insect cells using nucleosome as substrate at expressed in 10 uM by radiometric HotSpot assay relative to control; how it was run: as §2
[11] = molecular target: Protein arginine N-methyltransferase 1 (Homo sapiens) (UniProt Q99873); assay: Inhibition of recombinant human GST-tagged PRMT1 (2 to end residues) expressed in Escherichia coli using histone H4 as substrate at 10 uM by radiometric HotSpot assay relative to control; how it was run: as §2
[12] = molecular target: Histone-lysine N-methyltransferase SUV39H1 (Homo sapiens) (UniProt O43463); assay: Inhibition of recombinant human N-terminal fusion protein tagged and C-terminal His-tagged SUV39H1 (44 to 412 residues) expressed in Escherichia coli using nucleosome as substrate at 10 uM by radiometric HotSpot assay relative to control; how it was run: as §2
[13] = molecular target: Histone-lysine N-methyltransferase EHMT2 (Homo sapiens) (UniProt Q96KQ7); assay: Inhibition of N-terminal GST-fused recombinant human EHMT2 (786 to 1210 residues) expressed in Escherichia coli using histone H3 (1 to 21) as substrate at 10 uM by radiometric HotSpot assay relative to control; how it was run: as §2
[14] = molecular target: N-lysine methyltransferase SMYD2 (Homo sapiens) (UniProt Q9NRG4); assay: Inhibition of recombinant human N-terminal His-tagged SMYD2 (2 to 433 residues) expressed in Escherichia coli using histone H4 as substrate at 10 uM by radiometric HotSpot assay relative to control; how it was run: as §2
[15] = molecular target: Protein arginine N-methyltransferase 6 (Homo sapiens) (UniProt Q96LA8); assay: Inhibition of recombinant human His-tagged PRMT6 (2 to end residues) expressed in Escherichia coli using histone H3 as substrate at 10 uM by radiometric HotSpot assay relative to control; how it was run: as §2
PRMT5/MEP50 complex [16] = molecular target: T1, PRMT5/MEP50 complex; assay: Binding affinity to N-terminal FLAG-tagged human PRMT5 (1 to 637 residues)/N-terminal thrombin His-tagged MEP50 (2 to 342 residues) expressed in baculovirus infected Sf21 cells by streptavidin coated sensor chip based surface plasmon resonance analysis
[17] = molecular target: Histone-lysine N-methyltransferase, H3 lysine-79 specific (Homo sapiens) (UniProt Q8TEK3); assay: Inhibition of recombinant human N-terminal GST-tagged DOT1L (1 to 416 residues) expressed in Escherichia coli using nucleosome as substrate at 10 uM by radiometric HotSpot assay relative to control; how it was run: as §2
[18] = molecular target: Histone-lysine N-methyltransferase SUV39H2 (Homo sapiens) (UniProt Q9H5I1); assay: Inhibition of recombinant human C-terminal His-tagged SUV39H2 (48 to 410 residues) expressed in Escherichia coli using nucleosome as substrate at 10 uM by radiometric HotSpot assay relative to control; how it was run: as §2
[19] = molecular target: Histone-lysine N-methyltransferase KMT5B (Homo sapiens) (UniProt Q4FZB7); assay: Inhibition of recombinant human N-terminal GST-tagged SUV420H1 (2 to 393 residues ) expressed in baculovirus infected Sf9 cells using core histone as substrate at 10 uM by radiometric HotSpot assay relative to control; how it was run: as §2
[20] = molecular target: T2, PRMT5/MEP50 complex (Homo sapiens); assay: as §1, with “Competitive inhibition” for “Inhibition”, “using varying concentrations of” for “using”, “80” for “60”
Homo sapiens [21] = organism: Homo sapiens; assay: Inhibition of recombinant human N-terminal His-tagged EZH2 (2 to 746)/human recombinant AEBP2 (2 to 517)/human recombinant EED (2 to 441)/human recombinant RbAp48 (2 to 425)/human recombinant SUZ12 (2 to 739) expressed in baculovirus infected insect cells using core histone as substrate at 10 uM by radiometric HotSpot assay relative to control; how it was run: as §2
[22] = molecular target: Histone-lysine N-methyltransferase 2D (Homo sapiens) (UniProt O14686); assay: Inhibition of recombinant human N- terminal His-tagged MLL2 (5319 to 5537 residues) expressed in Escherichia coli using core histone as substrate at 10 uM by radiometric HotSpot assay relative to control; how it was run: as §2
[23] = molecular target: Histone-lysine N-methyltransferase SETD7 (Homo sapiens) (UniProt Q8WTS6); assay: Inhibition of recombinant human full length C-terminal His-tagged SETD7 expressed in Escherichia coli using core histone as substrate at 10 uM by radiometric HotSpot assay relative to control; how it was run: as §2
Homo sapiens [24] = organism: Homo sapiens; assay: Inhibition of recombinant human N-terminal His-tagged MLL1 (3745 to 3969 residues)/human WDR5 (22 to 334)/human RbBP5 (1 to 538)/human Ash2L (2 to 534)/human DPY30 (1 to 99) expressed in Escherichia coli using nucleosome as substrate at 10 uM by radiometric HotSpot assay relative to control; how it was run: as §2
[25] = molecular target: T2, PRMT5/MEP50 complex (Homo sapiens); assay: Inhibition of recombinat human N-terminal Flag-tagged PRMT5 (2 to 637 residues)/ N-terminal His-tagged MEP50 (2 to 342 residues) (unknown origin) expressed in baculovirus infected Sf9 cells using recombinant human histone H2A (1 to 130 residues) as substrate at 10 uM by radiometric HotSpot assay relative to control; how it was run: as §2
[26] = molecular target: Protein arginine N-methyltransferase 8 (Homo sapiens) (UniProt Q9NR22); assay: Inhibition of recombinant human N-terminal and C-terminal His-tagged PRMT8 (61 to 394 residues) expressed in Escherichia coli using histone H4 as substrate at 10 uM by radiometric HotSpot assay relative to control; how it was run: as §2
[27] = molecular target: Protein arginine N-methyltransferase 7 (Homo sapiens) (UniProt Q9NVM4); assay: Inhibition of recombinant human N-terminal His-tagged full length PRMT7 (2 to 692 residues) expressed in baculovirus system using GST-GAR as substrate at 10 uM by radiometric HotSpot assay relative to control; how it was run: as §2
A549 = assay: Cytotoxicity against human A549 cells assessed as cell viability up to 10 uM incubated for 48 hrs by Hoechst staining based fluorescence microscopic analysis; settings: a549, 48 h

Sequence of Protein arginine N-methyltransferase 5 (O14744 whole entry): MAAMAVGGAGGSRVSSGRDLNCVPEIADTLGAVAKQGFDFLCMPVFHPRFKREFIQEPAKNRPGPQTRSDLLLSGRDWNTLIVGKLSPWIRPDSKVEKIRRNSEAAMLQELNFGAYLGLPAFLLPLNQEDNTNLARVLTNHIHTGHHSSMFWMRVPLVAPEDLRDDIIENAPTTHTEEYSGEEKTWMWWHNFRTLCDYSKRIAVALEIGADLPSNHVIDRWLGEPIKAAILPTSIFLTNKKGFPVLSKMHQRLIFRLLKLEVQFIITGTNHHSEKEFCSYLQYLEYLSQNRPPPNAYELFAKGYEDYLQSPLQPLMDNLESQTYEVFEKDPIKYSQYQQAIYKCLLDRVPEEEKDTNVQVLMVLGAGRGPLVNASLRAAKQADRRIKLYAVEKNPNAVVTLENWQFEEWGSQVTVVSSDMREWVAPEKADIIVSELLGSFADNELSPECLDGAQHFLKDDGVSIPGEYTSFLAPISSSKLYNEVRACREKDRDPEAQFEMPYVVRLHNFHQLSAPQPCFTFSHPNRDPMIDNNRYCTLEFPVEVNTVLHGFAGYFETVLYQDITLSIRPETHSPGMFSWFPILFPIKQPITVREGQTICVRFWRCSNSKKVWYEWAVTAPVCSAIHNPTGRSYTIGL
T1 sequence (O14744 whole entry, the tested form may be a part): as the sequence (O14744 whole entry) above
T1 sequence (Q9BQA1 whole entry, further chain, the tested form may be a part): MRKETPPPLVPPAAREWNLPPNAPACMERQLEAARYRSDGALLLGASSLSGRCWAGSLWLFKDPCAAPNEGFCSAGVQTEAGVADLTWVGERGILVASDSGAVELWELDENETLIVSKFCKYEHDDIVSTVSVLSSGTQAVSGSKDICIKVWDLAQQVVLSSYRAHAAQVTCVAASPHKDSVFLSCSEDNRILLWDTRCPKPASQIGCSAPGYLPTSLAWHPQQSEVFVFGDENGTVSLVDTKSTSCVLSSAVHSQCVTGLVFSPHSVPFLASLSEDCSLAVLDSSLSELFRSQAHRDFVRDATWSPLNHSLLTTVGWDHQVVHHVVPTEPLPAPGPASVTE
Sequence of Histone-lysine N-methyltransferase SUV39H1 (Homo sapiens) (O43463 whole entry, the tested form may be a part): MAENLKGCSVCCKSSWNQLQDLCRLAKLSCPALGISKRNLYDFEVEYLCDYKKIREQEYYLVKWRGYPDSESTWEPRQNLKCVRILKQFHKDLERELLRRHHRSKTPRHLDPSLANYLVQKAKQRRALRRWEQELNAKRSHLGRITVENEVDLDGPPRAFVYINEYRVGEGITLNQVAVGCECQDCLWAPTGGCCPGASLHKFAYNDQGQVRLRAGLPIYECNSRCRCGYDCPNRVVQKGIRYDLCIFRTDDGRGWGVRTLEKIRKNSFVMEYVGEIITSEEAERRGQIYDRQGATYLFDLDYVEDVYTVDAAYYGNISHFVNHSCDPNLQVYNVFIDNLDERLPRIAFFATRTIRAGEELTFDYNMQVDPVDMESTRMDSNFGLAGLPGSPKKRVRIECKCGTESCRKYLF
Sequence of Histone-lysine N-methyltransferase SETD7 (Homo sapiens) (Q8WTS6 whole entry, the tested form may be a part): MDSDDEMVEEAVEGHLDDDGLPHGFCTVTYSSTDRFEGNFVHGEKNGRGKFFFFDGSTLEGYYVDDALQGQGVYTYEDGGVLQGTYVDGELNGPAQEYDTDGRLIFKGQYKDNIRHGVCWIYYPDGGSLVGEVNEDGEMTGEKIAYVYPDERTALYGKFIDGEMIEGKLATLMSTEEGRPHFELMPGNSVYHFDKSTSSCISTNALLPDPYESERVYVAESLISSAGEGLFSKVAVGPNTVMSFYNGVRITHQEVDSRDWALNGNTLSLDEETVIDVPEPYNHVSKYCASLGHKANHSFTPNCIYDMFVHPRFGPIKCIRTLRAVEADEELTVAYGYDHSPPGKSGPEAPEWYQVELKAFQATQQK
Sequence of Protein arginine N-methyltransferase 6 (Homo sapiens) (Q96LA8 whole entry, looked up, the tested form may be a part): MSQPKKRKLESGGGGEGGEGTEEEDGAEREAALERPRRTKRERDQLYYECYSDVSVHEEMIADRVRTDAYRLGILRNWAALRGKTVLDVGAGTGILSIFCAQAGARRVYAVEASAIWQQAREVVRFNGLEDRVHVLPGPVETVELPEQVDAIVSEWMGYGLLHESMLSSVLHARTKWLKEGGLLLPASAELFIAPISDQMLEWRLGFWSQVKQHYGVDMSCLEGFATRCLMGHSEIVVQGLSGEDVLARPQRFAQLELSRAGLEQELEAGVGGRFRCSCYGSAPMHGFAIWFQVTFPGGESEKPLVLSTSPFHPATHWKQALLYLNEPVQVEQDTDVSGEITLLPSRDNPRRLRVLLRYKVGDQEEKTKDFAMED
Sequence of N-lysine methyltransferase KMT5A (Homo sapiens) (Q9NQR1 whole entry, the tested form may be a part): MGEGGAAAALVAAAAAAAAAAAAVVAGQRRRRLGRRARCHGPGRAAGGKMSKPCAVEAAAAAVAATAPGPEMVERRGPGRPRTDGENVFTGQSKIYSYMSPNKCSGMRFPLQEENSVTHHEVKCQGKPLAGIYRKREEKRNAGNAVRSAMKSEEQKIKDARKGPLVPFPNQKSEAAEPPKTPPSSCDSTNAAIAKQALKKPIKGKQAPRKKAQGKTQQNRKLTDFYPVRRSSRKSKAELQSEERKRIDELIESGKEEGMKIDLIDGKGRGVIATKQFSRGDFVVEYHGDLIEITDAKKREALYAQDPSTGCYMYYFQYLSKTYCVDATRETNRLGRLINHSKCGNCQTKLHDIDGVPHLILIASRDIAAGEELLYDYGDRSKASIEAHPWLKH
Sequence of Protein arginine N-methyltransferase 3 (Homo sapiens) (O60678 2-531 limits assumed): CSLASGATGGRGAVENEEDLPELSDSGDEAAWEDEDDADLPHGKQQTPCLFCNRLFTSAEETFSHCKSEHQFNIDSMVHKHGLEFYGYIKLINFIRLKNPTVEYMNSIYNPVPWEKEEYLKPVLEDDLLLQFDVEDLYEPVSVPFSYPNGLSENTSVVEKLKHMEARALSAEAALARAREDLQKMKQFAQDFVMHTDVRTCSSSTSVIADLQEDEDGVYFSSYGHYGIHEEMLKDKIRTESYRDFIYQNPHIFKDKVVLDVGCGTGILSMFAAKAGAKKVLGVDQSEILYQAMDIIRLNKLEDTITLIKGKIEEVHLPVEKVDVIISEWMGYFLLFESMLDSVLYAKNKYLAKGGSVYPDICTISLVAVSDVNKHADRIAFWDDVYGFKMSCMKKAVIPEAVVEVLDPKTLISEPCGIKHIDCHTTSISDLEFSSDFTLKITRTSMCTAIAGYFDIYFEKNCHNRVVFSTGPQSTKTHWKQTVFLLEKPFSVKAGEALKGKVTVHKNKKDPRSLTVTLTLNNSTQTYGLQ
Sequence of Histone-lysine N-methyltransferase PRDM9 (Homo sapiens) (Q9NQV7 whole entry, the tested form may be a part): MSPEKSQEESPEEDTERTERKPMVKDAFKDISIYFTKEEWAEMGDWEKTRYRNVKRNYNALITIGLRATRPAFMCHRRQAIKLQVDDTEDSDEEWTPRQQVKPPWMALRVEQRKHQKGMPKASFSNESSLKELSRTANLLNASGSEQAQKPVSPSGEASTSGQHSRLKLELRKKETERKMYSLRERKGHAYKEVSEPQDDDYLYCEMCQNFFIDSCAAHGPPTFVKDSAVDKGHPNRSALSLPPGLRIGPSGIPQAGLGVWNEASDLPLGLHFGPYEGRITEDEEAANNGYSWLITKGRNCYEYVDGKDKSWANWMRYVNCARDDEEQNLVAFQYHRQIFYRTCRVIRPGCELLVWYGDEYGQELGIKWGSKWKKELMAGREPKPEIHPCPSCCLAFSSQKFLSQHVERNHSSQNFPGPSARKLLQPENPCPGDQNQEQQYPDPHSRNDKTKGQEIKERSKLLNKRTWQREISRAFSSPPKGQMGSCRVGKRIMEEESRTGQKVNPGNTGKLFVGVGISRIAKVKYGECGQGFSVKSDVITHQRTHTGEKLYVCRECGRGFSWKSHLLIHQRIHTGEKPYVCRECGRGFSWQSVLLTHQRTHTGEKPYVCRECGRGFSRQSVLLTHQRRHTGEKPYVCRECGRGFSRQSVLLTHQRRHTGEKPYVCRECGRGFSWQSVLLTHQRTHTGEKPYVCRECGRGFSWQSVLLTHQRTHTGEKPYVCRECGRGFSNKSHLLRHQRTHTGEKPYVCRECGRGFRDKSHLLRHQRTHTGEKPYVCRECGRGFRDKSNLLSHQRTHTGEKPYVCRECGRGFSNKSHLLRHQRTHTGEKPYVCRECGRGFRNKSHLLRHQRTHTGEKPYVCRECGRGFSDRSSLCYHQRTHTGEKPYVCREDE
Sequence of Protein arginine N-methyltransferase 8 (Homo sapiens) (Q9NR22 2-394 limits assumed): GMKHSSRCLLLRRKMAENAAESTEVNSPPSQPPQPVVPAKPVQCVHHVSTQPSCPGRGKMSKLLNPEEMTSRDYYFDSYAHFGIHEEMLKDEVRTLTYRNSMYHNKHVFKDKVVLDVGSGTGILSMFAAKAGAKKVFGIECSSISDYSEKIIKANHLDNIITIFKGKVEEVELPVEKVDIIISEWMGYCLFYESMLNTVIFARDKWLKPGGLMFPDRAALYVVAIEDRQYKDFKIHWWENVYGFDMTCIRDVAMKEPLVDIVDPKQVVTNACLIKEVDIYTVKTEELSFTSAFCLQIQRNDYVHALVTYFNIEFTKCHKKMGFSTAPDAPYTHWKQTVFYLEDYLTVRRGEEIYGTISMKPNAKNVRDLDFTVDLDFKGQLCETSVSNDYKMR

## Nc1ncnc2c1ncn2[C@@H]1O[C@H](CN2CCCC3(CNC3)C2)[C@@H](O)[C@H]1O
PRMT5/MEP50 complex [1]
  pIC50: 6.28

## Nc1ncnc2c1ncn2[C@@H]1O[C@H](CN2CCCC23CNC3)[C@@H](O)[C@H]1O
PRMT5/MEP50 complex [1]
  pIC50: 6.13

## Nc1ncnc2c1ncn2[C@@H]1O[C@H](CN2CCC3(CCNCC3)CC2)[C@@H](O)[C@H]1O
PRMT5/MEP50 complex [1]
  pIC50: < 5.00

## Nc1ncnc2c1ncn2[C@@H]1O[C@H](CN2CCC3(CCNCC3)C2)[C@@H](O)[C@H]1O
PRMT5/MEP50 complex [1]
  pIC50: 5.27

## Nc1ncnc2c1ncn2[C@@H]1O[C@H](CN2CCC23CCNCC3)[C@@H](O)[C@H]1O
PRMT5/MEP50 complex [1]
  pIC50: 6.43

## Nc1ncnc2c1ncn2[C@@H]1O[C@H](CN2CCCC23CCNC3)[C@@H](O)[C@H]1O (stereo in doubt; 3b)
PRMT5/MEP50 complex [1]
  pIC50: 5.57

## NCC[C@@H]1CCCN1C[C@H]1O[C@@H](n2cnc3c(N)ncnc32)[C@H](O)[C@@H]1O
[2]
  pIC50: 5.62
PRMT5/MEP50 complex [1]
  pIC50: 7.08

## Nc1ncnc2c1ncn2[C@@H]1O[C@H](CN2CCCC23CCCCC3)[C@@H](O)[C@H]1O
PRMT5/MEP50 complex [1]
  pIC50: < 5.00

## CC(=O)N1CCC2(CCCN2C[C@H]2O[C@@H](n3cnc4c(N)ncnc43)[C@H](O)[C@@H]2O)CC1
PRMT5/MEP50 complex [1]
  pIC50: < 5.00

## CN1CCC2(CCCN2C[C@H]2O[C@@H](n3ccc4c(N)ncnc43)[C@H](O)[C@@H]2O)CC1
[3]
  inhibition: < 25%
[4]
  inhibition: < 25%
[5]
  inhibition: < 25%
[6]
  inhibition: < 25%
[7]
  inhibition: < 25%
[8]
  inhibition: < 25%
[9]
  inhibition: Active
[10]
  inhibition: < 25%
[2]
  pIC50: 6.70
PRMT5/MEP50 complex [1]
  pIC50: 7.32
[11]
  inhibition: < 25%
[12]
  inhibition: < 25%
[13]
  inhibition: < 25%
[14]
  inhibition: < 25%
[15]
  inhibition: < 25%
PRMT5/MEP50 complex [16]
  pKd: 8.12
[17]
  inhibition: < 25%
[18]
  inhibition: < 25%
[19]
  inhibition: < 25%
[20]
  inhibition: Active
Homo sapiens [21]
  inhibition: < 25%
[22]
  inhibition: < 25%
[23]
  inhibition: < 25%
Homo sapiens [24]
  inhibition: < 25%
[25]
  inhibition: > 90%
[26]
  inhibition: < 25%
[27]
  inhibition: < 25%

## Nc1ncnc2c1ccn2[C@@H]1O[C@H](CN2CCCC23CCNCC3)[C@@H](O)[C@H]1O
[9]
  inhibition: Active
[2]
  pIC50: 7.24
PRMT5/MEP50 complex [1]
  pIC50: 8.02
[20]
  inhibition: Active

## Nc1ncnc2c1ncn2[C@@H]1O[C@H](CN2CCCC2)[C@@H](O)[C@H]1O
[2]
  pIC50: < 5.00
PRMT5/MEP50 complex [1]
  pIC50: 4.12

## Nc1ncnc2c1ncn2[C@@H]1O[C@H](CN2CCCC23CCNCC3)[C@@H](O)[C@H]1O
A549
  Activity: Non-Toxic
[2]
  pIC50: 5.64
PRMT5/MEP50 complex [1]
  pIC50: 7.28

## Nc1ncnc2c1ncn2[C@@H]1O[C@H](CN2CCC3(CCNC3)CC2)[C@@H](O)[C@H]1O
PRMT5/MEP50 complex [1]
  pIC50: < 5.00

## Nc1ncnc2c1ncn2[C@@H]1O[C@H](CN2CCC(N)CC2)[C@@H](O)[C@H]1O
PRMT5/MEP50 complex [1]
  pIC50: < 5.00

## Nc1ncnc2c1ncn2[C@@H]1O[C@H](CN2CCCC23CCNC3)[C@@H](O)[C@H]1O (stereo in doubt; 3a)
PRMT5/MEP50 complex [1]
  pIC50: 5.48

## NCC[C@H]1CCCN1C[C@H]1O[C@@H](n2cnc3c(N)ncnc32)[C@H](O)[C@@H]1O
PRMT5/MEP50 complex [1]
  pIC50: 6.47

## Nc1ncnc2c1ncn2[C@@H]1O[C@H](CN2CCC23CNC3)[C@@H](O)[C@H]1O
PRMT5/MEP50 complex [1]
  pIC50: 5.29

— ChEMBL document CHEMBL4725473, “A Chemical Probe for the Methyl Transferase PRMT5 with a Novel Binding Mode” (ACS Med Chem Lett, 2020)
